Assay [1] concerns the target T1, Methylcytosine dioxygenase TET1 (Homo sapiens, UniProt Q8NFU7). Nature of the assay: Inhibition of FLAG-tagged human TET1 catalytic domain (E1418 to V2136 residues) expressed in doxycycline induced human U2OS cells assessed as reduction in 5-hydroxymethylcytosine level at 30 to 100 uM incubated for 24 hrs by immunofluorescence assay. Format: cell-based. The note with it: dose 30-100 µM. An outline of the steps:
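U2OS cells stably carrying dox-inducible FLAG-tagged TET1 catalytic domain were seeded at 5,000/well in DMEM with Tet-approved FBS (10%), penicillin/streptomycin and L-glutamine, then held 4 h at 37 °C. Induction used doxycycline 1 μg/mL alongside compound (1% DMSO final) for 24 h. Cells were fixed, permeabilised, blocked, immunostained (rabbit polyclonal oxidised-cytosine antibody 1:500, anti-FLAG 1:1000, 16 h) and DAPI-counterstained. Mean staining intensity of FLAG-TET1 cells was imaged.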

Assay [2] deals with Methylcytosine dioxygenase TET2 (Homo sapiens, UniProt Q6N021). The experiment in a line: Inhibition of N-terminal His-tagged recombinant human TET2 catalytic domain LCIdel mutant (D1129 to G1936 residues with Y1481 to N1843 replaced by 3 x GGGGS linker) expressed in Escherichia coli BL21 (DE3) using 5-methylcytosine as substrate preincubated for 10 mins followed by substrate and DNA-cofactor addition measured after 10 mins by Alphascreen assay.

In assay [3] the target is T1, Methylcytosine dioxygenase TET1. The experiment in a line: Inhibition of N-terminal 3xFlag-tagged recombinant human TET1 catalytic domain (E1418 to V2136 residues) expressed in baculovirus infected Sf9 cells using 5-methylcytosine as substrate preincubated for 10 mins followed by substrate and DNA-cofactor addition measured after 30 mins by Alphascreen assay. Conditions: read-out: pIC50 (converted). The method, boiled down:
(§1)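 TET1 catalytic domain (E1418–V2136, Sf9 baculovirus) at 2 nM was preincubated 10 min with inhibitor (1% DMSO) in HEPES 50 mM pH 7.3, 150 mM NaCl, 0.1% BSA, 0.01% Tween-20. Reaction was started with ascorbate 200 µM, Fe(II) 20 µM, 2OG 20 µM and 5mC ssDNA 10 nM, run 30 min, then EDTA-quenched. Anti-5hmC antibody with AlphaScreen beads, 45–60 min, luminescence read. Three independent replicates.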

The target in assay [4] is T2, Methylcytosine dioxygenase TET3 (Homo sapiens, UniProt O43151). Nature of the assay: Inhibition of recombinant human TET3 catalytic domain (E824 to I1795 residues) expressed in baculovirus infected Sf9 cells using 5-methylcytosine as substrate preincubated for 10 mins followed by substrate and DNA-cofactor addition measured after 10 mins by Alphascreen assay. Conditions: read-out: pIC50 (converted).

Assay [5] has as its target T1, Methylcytosine dioxygenase TET1. The experiment in a line: Inhibition of N-terminal 3xFlag-tagged recombinant human TET1 catalytic domain (E1418 to V2136 residues) expressed in baculovirus infected Sf9 cells using 5-methylcytosine as substrate assessed as change in pIC50 preincubated for 10 mins followed by substrate and DNA-cofactor addition measured after 30 mins by Alphascreen assay. Conditions: time 40.0 min. An outline of the steps: as §1
In general terms: In Alpha technology, singlet oxygen from a donor bead excites a nearby acceptor bead.

The test system of assay [6] is Methylcytosine dioxygenase TET2 (Homo sapiens), Q6N021 [UNDEFINED MUTATION]. Conditions: time 20.0 min.
In assay [7] the target is T2, Methylcytosine dioxygenase TET3. The experiment in a line: Inhibition of recombinant human TET3 catalytic domain (E824 to I1795 residues) expressed in baculovirus infected Sf9 cells using 5-methylcytosine as substrate assessed as change in pIC50 preincubated for 10 mins followed by substrate and DNA-cofactor addition measured after 10 mins by Alphascreen assay. The note with it: time 20.0 min.

Active and inactive are the calls of the source. The calls are words filed in the database; no cut-off is given here.

For orientation: pIC50 means −log10 of the IC50, conventionally taken in molar units.

T1 sequence (Q8NFU7 whole entry, the tested form may be a part): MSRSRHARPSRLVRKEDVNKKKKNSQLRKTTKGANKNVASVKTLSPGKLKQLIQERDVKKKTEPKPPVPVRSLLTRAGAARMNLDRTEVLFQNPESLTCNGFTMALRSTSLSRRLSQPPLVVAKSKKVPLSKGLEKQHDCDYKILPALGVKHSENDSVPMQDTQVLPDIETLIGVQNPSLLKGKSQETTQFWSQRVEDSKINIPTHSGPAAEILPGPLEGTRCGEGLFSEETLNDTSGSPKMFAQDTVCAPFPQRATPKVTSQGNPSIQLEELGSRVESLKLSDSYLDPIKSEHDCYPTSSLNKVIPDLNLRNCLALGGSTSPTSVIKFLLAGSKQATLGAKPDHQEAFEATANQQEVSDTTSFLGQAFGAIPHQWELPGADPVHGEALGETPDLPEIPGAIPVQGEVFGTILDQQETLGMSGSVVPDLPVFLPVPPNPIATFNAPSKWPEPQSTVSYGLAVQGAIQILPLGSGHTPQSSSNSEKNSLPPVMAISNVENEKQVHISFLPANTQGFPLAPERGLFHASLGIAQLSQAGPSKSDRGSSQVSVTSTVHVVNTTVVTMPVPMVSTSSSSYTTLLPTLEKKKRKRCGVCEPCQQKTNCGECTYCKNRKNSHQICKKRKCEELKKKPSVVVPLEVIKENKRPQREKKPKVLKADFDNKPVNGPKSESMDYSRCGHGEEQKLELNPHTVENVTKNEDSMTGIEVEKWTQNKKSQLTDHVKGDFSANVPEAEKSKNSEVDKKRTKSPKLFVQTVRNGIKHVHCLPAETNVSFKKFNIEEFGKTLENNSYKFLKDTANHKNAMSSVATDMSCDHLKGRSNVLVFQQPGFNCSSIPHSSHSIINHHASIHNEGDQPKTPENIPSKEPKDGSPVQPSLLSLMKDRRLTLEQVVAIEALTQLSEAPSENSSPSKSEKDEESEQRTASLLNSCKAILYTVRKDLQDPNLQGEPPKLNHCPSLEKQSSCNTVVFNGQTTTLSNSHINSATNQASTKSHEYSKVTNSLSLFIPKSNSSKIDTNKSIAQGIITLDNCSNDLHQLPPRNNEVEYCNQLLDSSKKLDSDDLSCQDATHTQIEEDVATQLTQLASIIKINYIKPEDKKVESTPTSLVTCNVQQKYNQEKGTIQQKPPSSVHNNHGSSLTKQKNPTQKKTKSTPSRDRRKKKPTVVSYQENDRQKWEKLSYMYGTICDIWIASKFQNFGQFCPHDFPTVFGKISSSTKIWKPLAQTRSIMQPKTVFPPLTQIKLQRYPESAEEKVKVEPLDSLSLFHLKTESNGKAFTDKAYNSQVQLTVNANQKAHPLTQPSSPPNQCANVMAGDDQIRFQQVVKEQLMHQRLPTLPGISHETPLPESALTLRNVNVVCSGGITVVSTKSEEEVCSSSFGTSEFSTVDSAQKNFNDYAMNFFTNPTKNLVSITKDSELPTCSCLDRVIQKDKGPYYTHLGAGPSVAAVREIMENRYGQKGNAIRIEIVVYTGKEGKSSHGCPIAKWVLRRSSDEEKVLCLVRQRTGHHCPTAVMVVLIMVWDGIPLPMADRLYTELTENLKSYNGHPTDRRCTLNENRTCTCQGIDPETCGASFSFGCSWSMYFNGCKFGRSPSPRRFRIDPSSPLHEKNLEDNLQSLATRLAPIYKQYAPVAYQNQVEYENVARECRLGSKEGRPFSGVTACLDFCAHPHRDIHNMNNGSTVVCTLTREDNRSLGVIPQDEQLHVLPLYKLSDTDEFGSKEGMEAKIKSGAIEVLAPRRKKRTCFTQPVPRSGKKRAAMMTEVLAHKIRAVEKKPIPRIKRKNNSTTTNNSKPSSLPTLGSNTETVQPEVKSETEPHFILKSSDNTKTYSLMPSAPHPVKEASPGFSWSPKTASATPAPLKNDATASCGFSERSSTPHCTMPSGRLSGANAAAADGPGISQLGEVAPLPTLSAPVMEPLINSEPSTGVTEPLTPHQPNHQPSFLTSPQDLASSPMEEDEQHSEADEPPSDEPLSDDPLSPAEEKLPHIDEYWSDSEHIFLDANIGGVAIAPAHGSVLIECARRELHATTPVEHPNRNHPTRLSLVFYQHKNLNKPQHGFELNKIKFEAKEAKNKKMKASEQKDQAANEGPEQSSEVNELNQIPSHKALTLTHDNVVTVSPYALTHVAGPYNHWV

Take `N=C(N)NCCC[C@H](NC(=O)[C@H](CCCNC(=N)N)NC(=O)[C@H](CCCNC(=N)N)NC(=O)[C@H](CCCNC(=N)N)NC(=O)[C@H](CCCNC(=N)N)NC(=O)[C@H](CCCNC(=N)N)NC(=O)[C@H](CCCNC(=N)N)NC(=O)[C@@H](N)CCCNC(=N)N)C(=O)O`: the inhibition entry in assay [1] is “Active”. Besides, in assay [2], the negative logarithm of the IC50 (pIC50) was 6.45. Further, the IC50 in assay [3] was 251 nM; in assay [4], above 100 µM.

Take `CC[C@H](C)[C@@H]1NC(=O)[C@H](CC(C)C)NC(=O)[C@@H](Cc2ccc(O)cc2)NC(=O)CSC[C@@H](C(N)=O)NC(=O)[C@H](CO)NC(=O)[C@H](Cc2c[nH]cn2)NC(=O)[C@H](CCC(=O)O)NC(=O)[C@H](Cc2c[nH]c3ccccc23)NC(=O)[C@H](Cc2c[nH]c3ccccc23)NC(=O)[C@H]([C@@H](C)O)NC(=O)[C@H](Cc2ccc(O)cc2)NC(=O)[C@H](Cc2ccc(O)cc2)NC(=O)[C@H](C)NC(=O)[C@H](C)NC1=O`: the deltapIC50 is -1.51 in assay [5], -0.48 in assay [6] and -0.47 in assay [7]. The pIC50 in assay [2] was 4.22. Further, the IC50 in assay [3] was 10700 nM; in assay [4], 15.8 µM.

In the case of `CC[C@H](C)[C@@H]1NC(=O)[C@H](CC(C)C)NC(=O)[C@@H](Cc2ccc(O)cc2)NC(=O)CSC[C@@H](C(N)=O)NC(=O)[C@H](CO)NC(=O)[C@H](Cc2c[nH]cn2)NC(=O)[C@H](CCC(=O)O)NC(=O)[C@H](Cc2c[nH]c3ccccc23)NC(=O)[C@H](Cc2c[nH]c3ccccc23)NC(=O)[C@H]([C@@H](C)O)NC(=O)[C@H](C)NC(=O)[C@H](Cc2ccc(O)cc2)NC(=O)[C@H](C)NC(=O)[C@H](Cc2ccc(O)cc2)NC1=O`, the deltapIC50 was -1.46 in assay [5], -0.4 in assay [6] and -0.46 in assay [7]. Also, the pIC50 in assay [2] is 4.3. Further, the IC50 was 9550 nM in assay [3] and 15.5 µM in assay [4].

In the case of `CC[C@H](C)[C@@H]1NC(=O)[C@H](C)NC(=O)[C@@H](Cc2ccc(O)cc2)NC(=O)CSC[C@@H](C(N)=O)NC(=O)[C@H](CO)NC(=O)[C@H](Cc2c[nH]cn2)NC(=O)[C@H](CCC(=O)O)NC(=O)[C@H](Cc2c[nH]c3ccccc23)NC(=O)[C@H](Cc2c[nH]c3ccccc23)NC(=O)[C@H]([C@@H](C)O)NC(=O)[C@H](Cc2ccc(O)cc2)NC(=O)[C@H](Cc2ccc(O)cc2)NC(=O)[C@H](C)NC(=O)[C@H](Cc2ccc(O)cc2)NC1=O`, the deltapIC50 in assay [5] is -0.97; in assay [6], -0.31; in assay [7], -0.32. The negative logarithm of the IC50 (pIC50) in assay [2] was determined as 4.38. Moreover, the values for the IC50 in assay [3] and in assay [4] were 3090 nM and 11 µM, respectively.

In the case of `CC[C@H](C)[C@@H]1NC(=O)[C@H](CC(C)C)NC(=O)[C@@H](Cc2ccc(O)cc2)NC(=O)CSC[C@@H](C(N)=O)NC(=O)[C@H](CO)NC(=O)[C@H](C)NC(=O)[C@H](CCC(=O)O)NC(=O)[C@H](Cc2c[nH]c3ccccc23)NC(=O)[C@H](Cc2c[nH]c3ccccc23)NC(=O)[C@H]([C@@H](C)O)NC(=O)[C@H](Cc2ccc(O)cc2)NC(=O)[C@H](Cc2ccc(O)cc2)NC(=O)[C@H](C)NC(=O)[C@H](Cc2ccc(O)cc2)NC1=O`, the deltapIC50 in assay [5] worked out at 0.23; in assay [6], 0.23; in assay [7], 0.24. Moreover, the negative logarithm of the IC50 (pIC50) in assay [2] was 4.93. The IC50 is 195 nM in assay [3] and 3.09 µM in assay [4].

In the case of `CC[C@H](C)[C@@H]1NC(=O)[C@H](CC(C)C)NC(=O)[C@@H](Cc2ccc(O)cc2)NC(=O)CSC[C@@H](C(N)=O)NC(=O)[C@H](CO)NC(=O)[C@H](Cc2c[nH]cn2)NC(=O)[C@H](CCC(=O)O)NC(=O)[C@H](Cc2c[nH]c3ccccc23)NC(=O)[C@H](Cc2c[nH]c3ccccc23)NC(=O)[C@H]([C@@H](C)O)NC(=O)[C@H](Cc2ccc(O)cc2)NC(=O)[C@H](C)NC(=O)[C@H](C)NC(=O)[C@H](Cc2ccc(O)cc2)NC1=O`, the values for the deltapIC50 in assay [5], in assay [6] and in assay [7] were -0.52, -0.07 and -0.48, respectively. For the same compound, the negative logarithm of the IC50 (pIC50) in assay [2] is 4.63. The IC50 in assay [3] was 1100 nM; in assay [4] it was 16.2 µM.

As for `CC[C@H](C)[C@@H]1NC(=O)[C@H](CC(C)C)NC(=O)[C@@H](Cc2ccc(O)cc2)NC(=O)CSC[C@@H](C(N)=O)NC(=O)[C@H](CO)NC(=O)[C@H](Cc2c[nH]cn2)NC(=O)[C@H](C)NC(=O)[C@H](Cc2c[nH]c3ccccc23)NC(=O)[C@H](Cc2c[nH]c3ccccc23)NC(=O)[C@H]([C@@H](C)O)NC(=O)[C@H](Cc2ccc(O)cc2)NC(=O)[C@H](Cc2ccc(O)cc2)NC(=O)[C@H](C)NC(=O)[C@H](Cc2ccc(O)cc2)NC1=O`, the deltapIC50 in assay [5] is -0.72; in assay [6], -0.55; in assay [7], below -1.28. Moreover, the pIC50 in assay [2] is reported as 4.14. The results for the IC50 in assay [3] and in assay [4] were 1740 nM and above 100 µM, respectively.

As for `CC[C@H](C)[C@@H]1NC(=O)[C@H](CC(C)C)NC(=O)[C@@H](Cc2ccc(O)cc2)NC(=O)CSC[C@@H](C(N)=O)NC(=O)[C@H](CO)NC(=O)[C@H](Cc2c[nH]cn2)NC(=O)[C@H](CCC(=O)O)NC(=O)[C@H](Cc2c[nH]c3ccccc23)NC(=O)[C@H](Cc2c[nH]c3ccccc23)NC(=O)[C@H](C)NC(=O)[C@H](Cc2ccc(O)cc2)NC(=O)[C@H](Cc2ccc(O)cc2)NC(=O)[C@H](C)NC(=O)[C@H](Cc2ccc(O)cc2)NC1=O`, the results for the deltapIC50 in assay [5], in assay [6] and in assay [7] were -0.94, -0.05 and 0, respectively. In assay [2], the pIC50 worked out at 4.65. For the same compound, the IC50 is 2880 nM in assay [3] and 5.25 µM in assay [4].

On to `CC[C@H](C)[C@@H]1NC(=O)[C@H](CC(C)C)NC(=O)[C@@H](Cc2ccc(O)cc2)NC(=O)CSC[C@@H](C(N)=O)NC(=O)[C@H](CO)NC(=O)[C@H](Cc2c[nH]cn2)NC(=O)[C@H](CCC(=O)O)NC(=O)[C@H](C)NC(=O)[C@H](Cc2c[nH]c3ccccc23)NC(=O)[C@H]([C@@H](C)O)NC(=O)[C@H](Cc2ccc(O)cc2)NC(=O)[C@H](Cc2ccc(O)cc2)NC(=O)[C@H](C)NC(=O)[C@H](Cc2ccc(O)cc2)NC1=O`, for which the deltapIC50 in assay [5] was -1.63; in assay [6], below -0.7; in assay [7], -0.46. The pIC50 in assay [2] is given as below 4. Moreover, the figures for the IC50 in assay [3] and in assay [4] were 13800 nM and 15.1 µM, respectively.

`CC(C)C[C@@H]1NC(=O)[C@@H](Cc2ccc(O)cc2)NC(=O)CSC[C@@H](C(N)=O)NC(=O)[C@H](CO)NC(=O)[C@H](Cc2c[nH]cn2)NC(=O)[C@H](CCC(=O)O)NC(=O)[C@H](Cc2c[nH]c3ccccc23)NC(=O)[C@H](Cc2c[nH]c3ccccc23)NC(=O)[C@H]([C@@H](C)O)NC(=O)[C@H](Cc2ccc(O)cc2)NC(=O)[C@H](Cc2ccc(O)cc2)NC(=O)[C@H](C)NC(=O)[C@H](Cc2ccc(O)cc2)NC(=O)[C@H](C)NC1=O`: the deltapIC50 is -0.57 in assay [5], -0.29 in assay [6] and -0.42 in assay [7]. Also, in assay [2], the pIC50 was 4.41. The results for the IC50 in assay [3] and in assay [4] were 1230 nM and 13.8 µM, respectively.

In the case of `CC[C@H](C)[C@@H]1NC(=O)[C@H](CC(C)C)NC(=O)[C@@H](Cc2ccc(O)cc2)NC(=O)CSC[C@@H](C(N)=O)NC(=O)[C@H](CO)NC(=O)[C@H](Cc2c[nH]cn2)NC(=O)[C@H](CCC(=O)O)NC(=O)[C@H](Cc2c[nH]c3ccccc23)NC(=O)[C@H](C)NC(=O)[C@H]([C@@H](C)O)NC(=O)[C@H](Cc2ccc(O)cc2)NC(=O)[C@H](Cc2ccc(O)cc2)NC(=O)[C@H](C)NC(=O)[C@H](Cc2ccc(O)cc2)NC1=O`, the deltapIC50 was -1.32 in assay [5], -0.36 in assay [6] and -0.59 in assay [7]. Further, the pIC50 in assay [2] is reported as 4.34. Also, the IC50 in assay [3] was 6920 nM; in assay [4], 20.4 µM.

For `CC[C@H](C)[C@@H]1NC(=O)[C@H](CC(C)C)NC(=O)[C@@H](Cc2ccc(O)cc2)NC(=O)CSC[C@@H](C(N)=O)NC(=O)[C@H](C)NC(=O)[C@H](Cc2c[nH]cn2)NC(=O)[C@H](CCC(=O)O)NC(=O)[C@H](Cc2c[nH]c3ccccc23)NC(=O)[C@H](Cc2c[nH]c3ccccc23)NC(=O)[C@H]([C@@H](C)O)NC(=O)[C@H](Cc2ccc(O)cc2)NC(=O)[C@H](Cc2ccc(O)cc2)NC(=O)[C@H](C)NC(=O)[C@H](Cc2ccc(O)cc2)NC1=O`, the deltapIC50 in assay [5] is -0.1; in assay [6], -0.02; in assay [7] it was -0.08. Further, the pIC50 in assay [2] was 4.68. In addition, the IC50 was 417 nM in assay [3] and 6.31 µM in assay [4].

For the origin of these results see ChEMBL document CHEMBL5523688, “Selective targeting of human TET1 by cyclic peptide inhibitors: Insights from biochemical profiling” (Bioorg Med Chem, 2024).
